Assay results as given in ChEMBL document CHEMBL4390675, “Dopamine D4 Receptor-Selective Compounds Reveal Structure-Activity Relationships that Engender Agonist Efficacy” (J Med Chem, 2019).
Calls of active or inactive are those of the source. No cut-off for these calls is given here.

Legend:
D(3) dopamine receptor [1] = biological target: T1, D(3) dopamine receptor (Homo sapiens, UniProt P35462); test: Agonist activity at human D3 receptor expressed in CHOK1 cells assessed as induction of beta-arrestin recruitment measured after 90 mins by luminescence assay; format: cell-based
Summary of the method: (§1)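 PathHunter enzyme-complementation assay in CHO-K1 cells stably expressing human D2R long isoform, D3R or D4R, seeded overnight in Ham's F12/10% FBS. Compounds were diluted in PBS with 0.2 μM sodium metabisulfite and applied at multiple concentrations for 90 min at 37 °C. Detection reagent was added for 45–60 min at room temperature, then luminescence was read. Values are % of maximal dopamine response, from nonlinear regression of triplicate runs, mean ± SEM, n = 3–4.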

D(2) dopamine receptor [2] = biological target: T2, D(2) dopamine receptor (Homo sapiens, UniProt P14416); test: Agonist activity at human D2L receptor expressed in CHOK1 cells assessed as inhibition of forskolin-induced cAMP accumulation measured after 30 mins by Eu-cAMP tracer based TR-FRET assay; format: cell-based
Summary of the method: (§2)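 LANCE Ultra TR-FRET cAMP assay in CHO-K1 cells stably expressing human D2R long isoform or D4R. Cells were plated in HBSS/5 mM HEPES/0.2 μM metabisulfite, then immediately given compound plus forskolin (10 μM final) for 30 min at room temperature. Eu-cAMP tracer and ULight-anti-cAMP were added for 2 h in the dark. Values are % of maximal dopamine signal, nonlinear regression of triplicate runs, n = 3–4.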

D(3) dopamine receptor [3] = biological target: T1, D(3) dopamine receptor; test: Displacement of [3H]N-methylspiperone from human D3 receptor expressed in HEK293 cell membranes measured after 60 mins by scintillation counting method
Summary of the method: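 HEK293 cells stably expressing human D3R; membranes in EBSS buffer pH 7.4, stored at −80 °C. 20 μg protein/well with 0.4 nM [3H]N-methylspiperone (final), half-log dilutions in 30% DMSO, in triplicate. 60 min at room temperature, then GF/B filtration. Nonspecific binding with 10 μM (+)-butaclamol.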

D(3) dopamine receptor [4] = biological target: T1, D(3) dopamine receptor; test: Antagonist activity at human D3 receptor expressed in CHOK1 cells assessed as inhibition of dopamine-induced beta-arrestin recruitment measured after 90 mins by luminescence assay; format: cell-based
Summary of the method: (§3)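 Antagonist-mode PathHunter β-arrestin assay in CHO-K1 cells stably expressing human D2R long isoform or D3R, seeded overnight. Compound dilutions in PBS with 0.2 μM metabisulfite were co-incubated with an EC80 dopamine concentration for 90 min at 37 °C. Detection reagent was added for 45–60 min at room temperature, then luminescence was read. Values are % of dopamine EC80 response, from nonlinear regression of triplicate runs, n = 3–4.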

D(2) dopamine receptor [5] = biological target: T2, D(2) dopamine receptor; test: Agonist activity at human D2L receptor expressed in CHOK1 cells assessed as induction of beta-arrestin recruitment measured after 90 mins by luminescence assay; format: cell-based; summary of the method: as §1
D(4) dopamine receptor [6] = biological target: T3, D(4) dopamine receptor (Homo sapiens, UniProt P21917); test: Agonist activity at human D4 receptor expressed in CHOK1 cells assessed as inhibition of forskolin-induced cAMP accumulation measured after 30 mins by Eu-cAMP tracer based TR-FRET assay; format: functional, cell-based; summary of the method: as §2
T3 sequence (P21917 whole entry): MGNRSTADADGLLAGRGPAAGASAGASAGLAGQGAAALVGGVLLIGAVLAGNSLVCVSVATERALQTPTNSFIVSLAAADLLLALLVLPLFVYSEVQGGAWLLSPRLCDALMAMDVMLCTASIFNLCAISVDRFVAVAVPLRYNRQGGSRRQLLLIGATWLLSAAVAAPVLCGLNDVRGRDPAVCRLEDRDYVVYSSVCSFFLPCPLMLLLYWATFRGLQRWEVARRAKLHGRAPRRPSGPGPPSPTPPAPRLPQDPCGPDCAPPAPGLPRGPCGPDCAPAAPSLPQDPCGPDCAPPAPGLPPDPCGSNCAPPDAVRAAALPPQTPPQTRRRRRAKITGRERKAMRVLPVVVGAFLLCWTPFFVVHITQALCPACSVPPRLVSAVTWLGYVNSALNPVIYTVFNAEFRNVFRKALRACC

D(2) dopamine receptor [7] = biological target: T2, D(2) dopamine receptor; test: Antagonist activity at human D2L receptor expressed in CHOK1 cells assessed as suppression of dopamine-induced inhibition of forskolin-stimulated cAMP accumulation measured after 30 mins by Eu-cAMP tracer based TR-FRET assay relative to dopamine; format: cell-based; details: 0.5 h
D(4) dopamine receptor [8] = biological target: T3, D(4) dopamine receptor; test: Antagonist activity at human D4 receptor expressed in CHOK1 cells assessed as suppression of dopamine-induced inhibition of forskolin-stimulated cAMP accumulation measured after 30 mins by Eu-cAMP tracer based TR-FRET assay; format: functional, cell-based
D(4) dopamine receptor [9] = biological target: T3, D(4) dopamine receptor; test: Displacement of [3H](R)-(+)-7-OH-DPAT from human D4.4 receptor expressed in HEK293 cell membranes measured after 90 mins by scintillation counting method
Summary of the method: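 HEK293 cells stably expressing human D4.4R; membranes used fresh in 50 mM Tris, 10 mM MgCl2, 1 mM EDTA, pH 7.4. 60 μg protein/well with 3 nM [3H]-(R)-(+)-7-OH-DPAT (final), half-log dilutions in 30% DMSO, in triplicate. 90 min at room temperature, then GF/B filtration. Nonspecific binding with 10 μM (+)-butaclamol.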

D(4) dopamine receptor [10] = biological target: T3, D(4) dopamine receptor; test: Agonist activity at human D4 receptor expressed in CHOK1 cells assessed as induction of beta-arrestin recruitment measured after 90 mins by luminescence assay; format: cell-based; summary of the method: as §1
D(3) dopamine receptor [11] = biological target: T1, D(3) dopamine receptor; test: Displacement of [3H](R)-(+)-7-OH-DPAT from human D3 receptor expressed in HEK293 cell membranes measured after 90 mins by scintillation counting method
Summary of the method: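 Fresh HEK293 hD3R membranes (40 μg/well) in 50 mM Tris, 10 mM MgCl2, 1 mM EDTA, pH 7.4 were incubated with 0.5 nM [3H]-(R)-(+)-7-OH-DPAT and half-log compound dilutions in 30% DMSO for 90 min at room temperature. Nonspecific binding was defined with 10 μM (+)-butaclamol. Samples were filtered on PEI-soaked GF/B filters and counted by scintillation.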

D(4) dopamine receptor [12] = biological target: T3, D(4) dopamine receptor; test: Antagonist activity at human D4 receptor expressed in CHOK1 cells assessed as inhibition of dopamine-induced beta-arrestin recruitment measured after 90 mins by luminescence assay; format: cell-based; details: read-out: IC50
D(2) dopamine receptor [13] = biological target: T2, D(2) dopamine receptor; test: Antagonist activity at human D2L receptor expressed in CHOK1 cells assessed as inhibition of dopamine-induced beta-arrestin recruitment measured after 90 mins by luminescence assay relative to control; format: cell-based; summary of the method: as §3
D(4) dopamine receptor [14] = biological target: T3, D(4) dopamine receptor; test: Displacement of [3H]N-methylspiperone from human D4.4 receptor expressed in HEK293 cell membranes measured after 60 mins by scintillation counting method
Summary of the method: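 Frozen HEK293 membranes stably expressing human D4.4R (30 μg/well) in EBSS-bicarbonate buffer, pH 7.4, were incubated with 0.4 nM [3H]N-methylspiperone and half-log compound dilutions (30% DMSO vehicle) for 60 min at room temperature. Nonspecific binding was defined by 10 μM (+)-butaclamol. Samples were filtered on GF/B filters and counted by scintillation.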

[15] = biological target: T4, D(4) dopamine receptor (Homo sapiens) (UniProt P21917); test: Antagonist activity at human D4 receptor expressed in CHOK1 cells assessed as inhibition of dopamine-induced beta-arrestin recruitment measured after 90 mins by luminescence assay relative to control; format: cell-based; set-up: concentration or dose not given beside the values
T4 sequence (whole entry): T3 sequence (P21917 whole entry)

[16] = biological target: T4, D(4) dopamine receptor (Homo sapiens); test: Agonist activity at human D4 receptor expressed in CHOK1 cells assessed as inhibition of forskolin-induced cAMP accumulation measured after 30 mins by Eu-cAMP tracer based TR-FRET assay relative to dopamine; format: functional, cell-based; summary of the method: as §2
[17] = biological target: T4, D(4) dopamine receptor (Homo sapiens); test: Agonist activity at human D4 receptor expressed in CHOK1 cells assessed as induction of beta-arrestin recruitment measured after 90 mins by luminescence assay relative to control; format: cell-based; summary of the method: as §1
[18] = biological target: T4, D(4) dopamine receptor (Homo sapiens); test: Antagonist activity at human D4 receptor expressed in CHOK1 cells assessed as suppression of dopamine-induced inhibition of forskolin-stimulated cAMP accumulation measured after 30 mins by Eu-cAMP tracer based TR-FRET assay relative to dopamine; format: functional, cell-based; set-up: concentration or dose not given beside the values
[19] = biological target: D(1A) dopamine receptor (Homo sapiens) (UniProt P21728); test: Antagonist activity at D1 receptor (unknown origin) stably expressed in CHOK1 cells assessed as inhibition of dopamine-induced beta-arrestin recruitment measured after 90 mins by luminescence assay; format: cell-based
[20] = biological target: D(1B) dopamine receptor (Homo sapiens) (UniProt P21918); test: Agonist activity at D5 receptor (unknown origin) stably expressed in CHOK1 cells assessed as induction of beta-arrestin recruitment measured after 90 mins by luminescence assay; format: cell-based
[21] = biological target: D(1A) dopamine receptor (Homo sapiens) (UniProt P21728); test: Agonist activity at D1 receptor (unknown origin) stably expressed in CHOK1 cells assessed as induction of beta-arrestin recruitment measured after 90 mins by luminescence assay; format: cell-based
[22] = biological target: D(1B) dopamine receptor (Homo sapiens) (UniProt P21918); test: Antagonist activity at D5 receptor (unknown origin) stably expressed in CHOK1 cells assessed as inhibition of dopamine-induced beta-arrestin recruitment measured after 90 mins by luminescence assay; format: cell-based

T1 sequence (P35462 whole entry, canonical isoform): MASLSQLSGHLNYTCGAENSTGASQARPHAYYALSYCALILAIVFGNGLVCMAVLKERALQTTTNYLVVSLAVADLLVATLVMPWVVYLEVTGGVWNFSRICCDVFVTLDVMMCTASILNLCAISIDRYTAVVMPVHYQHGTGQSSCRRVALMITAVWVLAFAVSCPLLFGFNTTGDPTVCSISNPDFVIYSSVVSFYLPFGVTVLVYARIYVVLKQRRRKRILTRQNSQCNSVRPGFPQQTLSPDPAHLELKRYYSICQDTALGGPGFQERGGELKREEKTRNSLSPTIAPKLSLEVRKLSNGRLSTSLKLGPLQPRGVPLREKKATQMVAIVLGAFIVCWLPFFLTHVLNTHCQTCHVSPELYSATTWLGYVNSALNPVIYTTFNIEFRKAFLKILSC
T2 sequence (P14416 whole entry, canonical isoform): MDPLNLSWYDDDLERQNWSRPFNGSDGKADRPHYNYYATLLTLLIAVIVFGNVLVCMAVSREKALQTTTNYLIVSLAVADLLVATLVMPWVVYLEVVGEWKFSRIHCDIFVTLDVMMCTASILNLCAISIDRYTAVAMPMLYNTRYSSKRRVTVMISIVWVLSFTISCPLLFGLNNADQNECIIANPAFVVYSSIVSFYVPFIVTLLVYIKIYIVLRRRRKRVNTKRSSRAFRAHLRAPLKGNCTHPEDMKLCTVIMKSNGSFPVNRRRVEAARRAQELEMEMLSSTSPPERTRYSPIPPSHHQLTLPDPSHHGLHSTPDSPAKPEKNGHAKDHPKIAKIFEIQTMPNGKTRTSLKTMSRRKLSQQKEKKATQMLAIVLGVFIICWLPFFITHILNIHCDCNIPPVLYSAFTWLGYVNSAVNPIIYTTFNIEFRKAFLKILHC
Sequence of D(1A) dopamine receptor (Homo sapiens) (P21728 whole entry): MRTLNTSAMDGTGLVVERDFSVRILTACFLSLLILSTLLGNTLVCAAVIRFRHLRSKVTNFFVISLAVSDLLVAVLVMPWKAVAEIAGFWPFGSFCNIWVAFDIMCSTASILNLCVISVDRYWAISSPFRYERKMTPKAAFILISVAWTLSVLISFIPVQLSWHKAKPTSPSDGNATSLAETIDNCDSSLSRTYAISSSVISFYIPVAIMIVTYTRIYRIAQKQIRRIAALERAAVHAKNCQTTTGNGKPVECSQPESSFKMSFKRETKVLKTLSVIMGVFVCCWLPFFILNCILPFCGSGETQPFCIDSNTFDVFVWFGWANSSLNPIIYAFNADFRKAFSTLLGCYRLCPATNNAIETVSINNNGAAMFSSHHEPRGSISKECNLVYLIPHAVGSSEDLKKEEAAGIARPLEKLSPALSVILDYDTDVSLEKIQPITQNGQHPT
Sequence of D(1B) dopamine receptor (Homo sapiens) (P21918 whole entry): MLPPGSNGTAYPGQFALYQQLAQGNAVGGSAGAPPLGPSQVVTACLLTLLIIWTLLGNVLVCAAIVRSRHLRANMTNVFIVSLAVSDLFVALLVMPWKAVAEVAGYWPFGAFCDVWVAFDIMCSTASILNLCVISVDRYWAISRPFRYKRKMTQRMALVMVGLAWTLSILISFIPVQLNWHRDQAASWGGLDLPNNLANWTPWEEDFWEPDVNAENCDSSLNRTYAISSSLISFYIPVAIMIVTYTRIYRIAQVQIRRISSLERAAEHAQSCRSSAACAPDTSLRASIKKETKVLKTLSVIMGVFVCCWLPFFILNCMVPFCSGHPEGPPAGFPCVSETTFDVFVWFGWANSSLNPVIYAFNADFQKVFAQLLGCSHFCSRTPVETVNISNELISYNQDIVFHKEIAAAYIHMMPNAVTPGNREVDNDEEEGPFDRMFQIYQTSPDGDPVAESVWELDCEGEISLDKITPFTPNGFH

SMILES | EC50 (D(4) dopamine receptor [10]) | EC50 (D(4) dopamine receptor [6]; read-out: EC50) | EC50 (D(3) dopamine receptor [1]) | EC50 (D(2) dopamine receptor [2]) | Ki (D(3) dopamine receptor [3]) | IC50 (D(3) dopamine receptor [4]) | EC50 (D(2) dopamine receptor [5]) | EC50 (D(4) dopamine receptor [6]) | inhibition (INH) (D(2) dopamine receptor [7]) | IC50 (D(4) dopamine receptor [8]) | Ki (D(4) dopamine receptor [9]) | Ki (D(3) dopamine receptor [11]) | IC50 (D(4) dopamine receptor [12]) | INH (D(2) dopamine receptor [13]) | Ki (D(4) dopamine receptor [14]) | also measured
Cc1ccc(C2CCN(CC(=O)Nc3cccc(C)c3)CC2)nc1 | Not Active |  | Not Active | Not Active | > 50 µM | Not Active | Not Active | Not Active | 100% | 0.453 µM | 0.00687 µM | > 10 µM | 0.394 µM | 100% | 0.0417 µM | 
Cc1cccc(NC(=O)CN2CCN(c3cccc4ccccc34)CC2)c1 |  | 0.108 µM | Not Active | Not Active | 11.5 µM | Not Active | Not Active |  | 100% | 2.52 µM | 0.00165 µM | 1.25 µM | 4.25 µM | 100% | 0.0284 µM | inhibition [15]: 96.7%; EC50 (D(4) dopamine receptor [10]; read-out: EC50): 9.21 µM; Emax [16]: 27.8%; Emax [17]: 16.4%; inhibition [18]: 73.8%
CCc1cccc(NC(=O)CN2CCN(c3ccc(Cl)cn3)CC2)c1 | Not Active |  | Not Active | Not Active | > 50 µM | Not Active | Not Active | Not Active | 100% | 7.06 µM |  |  | 10.4 µM | 100% | 0.172 µM | 
Cc1cccc(NC(=O)CN2CCC(c3ccc(Cl)cc3)CC2)c1 | Not Active |  | Not Active | Not Active | 26.3 µM | Not Active | Not Active | Not Active | 97.5% |  |  |  |  | 100% |  | 
Cc1cccc(NC(=O)CN2CCN(c3ccc(Cl)cn3)CC2)c1 | Not Active |  | Not Active | Not Active | > 50 µM | Not Active | Not Active | Not Active | 98.3% | 4.7 µM | 0.0125 µM | > 10 µM | 7.78 µM | 100% | 0.095 µM | 

More lines, main results first:

EC50 (D(4) dopamine receptor [10]) | EC50 (D(4) dopamine receptor [6]; read-out: EC50) | SMILES | EC50 (D(3) dopamine receptor [1]) | EC50 (D(2) dopamine receptor [2]) | Ki (D(3) dopamine receptor [3]) | IC50 (D(3) dopamine receptor [4]) | EC50 (D(2) dopamine receptor [5]) | EC50 (D(4) dopamine receptor [6]) | inhibition (INH) (D(2) dopamine receptor [7]) | IC50 (D(4) dopamine receptor [8]) | Ki (D(4) dopamine receptor [9]) | Ki (D(3) dopamine receptor [11]) | IC50 (D(4) dopamine receptor [12]) | INH (D(2) dopamine receptor [13]) | Ki (D(4) dopamine receptor [14]) | also measured
Not Active |  | Cc1ccc(C2CCN(CC(=O)Nc3cccc(C)c3)CC2)cc1 | Not Active | Not Active | 3.68 µM | Not Active | Not Active | Not Active | 100% | 3.06 µM |  |  | 7.35 µM | 100% | 0.11 µM | 
Not Active | 0.568 µM | Cc1cccc(NC(=O)CCN2CCN(c3ncccn3)CC2)c1 | Not Active | Not Active | 4.53 µM |  | Not Active |  |  | 2.12 µM | 0.033 µM | 9.35 µM | 0.43 µM | 94.6% | 0.526 µM | inhibition [19]: inactive; Activity [20]: inactive; IC50 (D(3) dopamine receptor [4]; read-out: IC50): > 50 µM; Activity [21]: inactive; inhibition [22]: inactive
Not Active | 0.539 µM | CCc1cccc(NC(=O)CN2CCC(c3ccccn3)CC2)c1 | Not Active | Not Active | 0.496 µM | Not Active | Not Active |  | 96.6% | 1.91 µM |  |  | 2.62 µM | 100% | 0.0823 µM | 
